Drawing on ChEMBL document CHEMBL3596120, “Discovery of natural alkaloid bouchardatine as a novel inhibitor of adipogenesis/lipogenesis in 3T3-L1 adipocytes” (Bioorg Med Chem, 2015), this text covers Activity for one compound.

Assay [1] concerns 3T3-L1. The assay can be described thus: Effect on in AMPKalpha protein expression in mouse 3T3L1 cells at 25 uM after 0.5 to 4 hrs by Western blot method. Format: functional, cell-based.
For assay [2], the system named is 3T3-L1. Kind of assay: Inhibition of adipogenesis in mouse 3T3L1 cells assessed as reduction in triglyceride content at 0.2 mM by colorimetric assay. In kind it is functional, cell-based.
The test system of assay [3] is 3T3-L1. The assay can be described thus: Increase in AMPKalpha Thr172 phosphorylation in mouse 3T3L1 cells at 0.2 mM after 9 days by Western blot method. In kind it is cell-based. A digest of the protocol:
(§1)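 Mouse 3T3-L1 cells taken through the differentiation protocol, with compound or DMSO vehicle given from day 0 and renewed at day 3. Cells lysed on ice for 0.5 h in RIPA with PMSF, Na3VO4, NaF and protease inhibitors, then centrifuged at 12,000g. Lysates run on 12% SDS-PAGE and transferred to PVDF. Blots probed overnight at 4 °C and detected with HRP secondary. Bands quantified by optical density against GAPDH. Three independent experiments.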

The test system of assay [4] is 3T3-L1. Kind of assay: Activation of AMPK in mouse 3T3L1 cells assessed as increase in ACC Ser79 phosphorylation at 0.2 mM after 9 days by Western blot method. Format: cell-based. A digest of the protocol: as §1
For orientation: A western blot detects proteins with antibodies after separation by electrophoresis.

A short description of assay [5]: Reduction in SCD1 protein expression in mouse 3T3L1 cells at 0.2 mM after 3 days by Western blot method. The conditions noted are these: 3T3-L1. In kind it is functional, cell-based. A digest of the protocol:
(§2)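 3T3-L1 preadipocytes grown in DMEM with 10% FBS at 37 °C under 5% CO2. Differentiation starts 2 days post-confluence (day 0) with IBMX, 100 ng/mL dexamethasone and insulin for 3 d, then insulin in 10% FBS/DMEM for 3 d, then basic medium for 3 d. Compound is added on day 0 and renewed at day 3. Vehicle control receives the same volume of DMSO.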

Assay [6] can be described thus: Reduction in SREBP-1c protein expression in mouse 3T3L1 cells at 0.2 mM after 3 days by Western blot method. Format: functional, cell-based. The conditions noted are these: 3T3-L1. A digest of the protocol:
as §2

A short description of assay [7]: Reduction in PPARgamma protein expression in mouse 3T3L1 cells at 0.2 mM after 3 days by Western blot method. In kind it is functional, cell-based. The conditions noted are these: 3T3-L1. A digest of the protocol:
as §2

A short description of assay [8]: Reduction in C/EBPalpha protein expression in mouse 3T3L1 cells at 0.2 mM after 3 days by Western blot method. The conditions noted are these: 3T3-L1. Format: functional, cell-based. A digest of the protocol: as §1
Assay [9] is described as follows: Reduction in FAS protein expression in mouse 3T3L1 cells at 0.2 mM after 3 days by Western blot method. Format: functional, cell-based. As to conditions: 3T3-L1. A digest of the protocol: as §2

Calls of active or inactive are those of the source. No cut-off for these calls is given here.

`NC(=O)c1ncn([C@@H]2O[C@H](CO)[C@@H](O)[C@H]2O)c1N`: the outcome with 3T3-L1 [1] was inactive. The outcome (with 3T3-L1 [2]; with 3T3-L1 [3]; with 3T3-L1 [4]; in assay [5]; in [6]; in [7]) was Active. Also, the outcome in assay [8] and in [9] was Active.
